Results as given in ChEMBL document CHEMBL4765256, “Structural features and functional activities of benzimidazoles as NOD2 antagonists” (Eur J Med Chem, 2020).
pIC50: −log10 of the molar value. Activity calls are given as the source filed them. The rule behind the calls is not given here.

Tests used:
HEK293 [1] = test: Cytotoxicity against human HEK293 cells expressing human NOD1 assessed as reduction in metabolic activity at 20 uM incubated for 18 hrs by MTS assay; format: ADME, cell-based; settings: hek293, 18 h
Method in brief: (§1)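 HEK-Blue NOD1 or NOD2 cells seeded at 1 × 10^4 cells/well in triplicate. Treated 18 h with 20 µM compound or 0.1% DMSO vehicle. Metabolic activity read by MTS (CellTiter 96 AQueous One) and expressed relative to vehicle control. Mean ± SD of three biological replicates.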

[2] = biological target: T1, Nucleotide-binding oligomerization domain-containing protein 1 (Homo sapiens) (UniProt Q9Y239); test: Antagonist activity at human NOD1 expressed in HEK293 cells assessed as reduction in C12-iE-DAP-induced NF-kappaB activation at 10 uM preincubated for 1 hr followed by C12-iE-DAP stimulation and measured after 18 hrs by SEAP reporter gene based spectrophotometric analysis; format: cell-based; settings: filed as antagonist, time 19.0 hrs
T1 sequence (whole entry): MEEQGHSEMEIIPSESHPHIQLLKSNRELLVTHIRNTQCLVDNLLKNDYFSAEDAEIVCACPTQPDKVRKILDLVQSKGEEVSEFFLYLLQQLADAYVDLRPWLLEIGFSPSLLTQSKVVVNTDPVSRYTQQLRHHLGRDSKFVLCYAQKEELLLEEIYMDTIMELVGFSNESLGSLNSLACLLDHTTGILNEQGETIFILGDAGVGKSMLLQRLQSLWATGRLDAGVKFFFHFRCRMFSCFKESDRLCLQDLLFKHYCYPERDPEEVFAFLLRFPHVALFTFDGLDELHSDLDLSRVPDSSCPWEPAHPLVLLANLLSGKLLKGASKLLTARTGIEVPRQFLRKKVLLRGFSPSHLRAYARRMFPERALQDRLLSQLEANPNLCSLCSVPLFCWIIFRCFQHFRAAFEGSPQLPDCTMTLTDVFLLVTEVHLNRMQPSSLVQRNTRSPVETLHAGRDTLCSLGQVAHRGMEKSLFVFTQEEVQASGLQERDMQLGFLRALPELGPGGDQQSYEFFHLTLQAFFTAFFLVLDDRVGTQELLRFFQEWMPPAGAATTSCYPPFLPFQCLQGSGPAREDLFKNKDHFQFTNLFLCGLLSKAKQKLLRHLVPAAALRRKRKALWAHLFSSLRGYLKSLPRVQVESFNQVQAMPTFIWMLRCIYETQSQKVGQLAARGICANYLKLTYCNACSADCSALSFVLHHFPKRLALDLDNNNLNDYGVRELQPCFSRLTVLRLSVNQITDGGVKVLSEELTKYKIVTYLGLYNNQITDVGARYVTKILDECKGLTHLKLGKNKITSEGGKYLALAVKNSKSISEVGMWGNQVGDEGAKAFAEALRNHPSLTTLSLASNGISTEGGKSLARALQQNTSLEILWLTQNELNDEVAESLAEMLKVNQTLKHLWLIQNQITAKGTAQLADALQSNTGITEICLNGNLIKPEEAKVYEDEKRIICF
Method in brief: (§2)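 HEK-Blue NOD1 or NOD2 reporter cells (5 × 10^5 cells/mL, passages 7–12) pre-treated 1 h with 10 µM compound. Then 100 nM C12-iE-DAP (NOD1) or 2 µM MDP (NOD2) for 18 h at 37 °C, 5% CO2. Secreted SEAP read at 620 nm. DMSO ≤0.1% vehicle control. Duplicates, three biological replicates.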

[3] = biological target: T2, Nucleotide-binding oligomerization domain-containing protein 1 (Homo sapiens, UniProt Q9Y239); test: Antagonist activity at human NOD1 expressed in HEK293 cells assessed as reduction in C12-iE-DAP-induced NF-kappaB activation preincubated for 1 hr followed by C12-iE-DAP stimulation and measured after 18 hrs by SEAP reporter gene based spectrophotometric analysis; format: cell-based
T2 sequence (Q9Y239 whole entry): T1 sequence (whole entry)

[4] = biological target: T3, Nucleotide-binding oligomerization domain-containing protein 2 (Homo sapiens, UniProt Q9HC29); test: Antagonist activity at NOD2 in human THP-1 cells assessed as reduction in MDP-induced IL-8 secretion at 20 uM preincubated for 1 hr followed by MDP stimulation and measured after 20 hrs by ELISA; format: cell-based; settings: filed as antagonist, time 21.0 hrs
T3 sequence (Q9HC29 whole entry, the tested form may be a part): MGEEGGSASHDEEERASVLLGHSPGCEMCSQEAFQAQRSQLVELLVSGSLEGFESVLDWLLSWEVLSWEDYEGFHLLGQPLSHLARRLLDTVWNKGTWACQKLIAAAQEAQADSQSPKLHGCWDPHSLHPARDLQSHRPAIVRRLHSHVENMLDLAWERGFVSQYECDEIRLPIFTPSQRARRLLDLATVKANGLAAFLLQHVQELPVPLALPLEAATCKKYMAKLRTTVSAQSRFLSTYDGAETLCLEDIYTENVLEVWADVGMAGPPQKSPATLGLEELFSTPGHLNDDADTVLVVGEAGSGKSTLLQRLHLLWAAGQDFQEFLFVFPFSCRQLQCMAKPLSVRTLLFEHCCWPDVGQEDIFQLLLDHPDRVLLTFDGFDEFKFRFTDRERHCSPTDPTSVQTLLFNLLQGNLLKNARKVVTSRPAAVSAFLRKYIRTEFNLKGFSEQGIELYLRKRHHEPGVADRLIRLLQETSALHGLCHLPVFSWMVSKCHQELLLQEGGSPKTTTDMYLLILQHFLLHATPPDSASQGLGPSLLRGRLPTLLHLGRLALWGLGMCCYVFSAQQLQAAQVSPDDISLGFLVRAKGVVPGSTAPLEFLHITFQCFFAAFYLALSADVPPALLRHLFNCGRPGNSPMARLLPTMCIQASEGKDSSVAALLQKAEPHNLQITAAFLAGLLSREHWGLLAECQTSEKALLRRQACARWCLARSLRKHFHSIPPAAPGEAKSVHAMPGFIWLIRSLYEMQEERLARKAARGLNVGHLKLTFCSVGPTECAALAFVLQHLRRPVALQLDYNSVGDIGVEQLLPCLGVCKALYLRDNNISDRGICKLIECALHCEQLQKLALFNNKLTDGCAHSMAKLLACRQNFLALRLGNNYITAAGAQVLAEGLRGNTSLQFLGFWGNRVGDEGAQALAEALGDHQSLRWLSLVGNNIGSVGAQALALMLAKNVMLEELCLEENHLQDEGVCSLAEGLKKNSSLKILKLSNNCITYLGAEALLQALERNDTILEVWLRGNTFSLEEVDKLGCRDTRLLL
Method in brief: (§3)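 THP-1 cells at 10^6 cells/mL in 24-well cultures, passages 3–12. Pre-treated 1 h with 20 µM compound, then 10 µM MDP (NOD2) or 10 µM C12-iE-DAP (NOD1) added, 20 h at 37 °C, 5% CO2. Triplicate wells, DMSO ≤0.2% as vehicle control. Supernatant IL-8 by sandwich ELISA, detection limit 15.6 pg/mL. Mean ± SD of duplicates from three independent experiments, Dunnett test.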

THP-1 [5] = test: Antagonist activity at NOD1/TLR4 in human THP-1 cells assessed as reduction in C12-iE-DAP/LPS-induced TNF-alpha secretion at 20 uM preincubated for 1 hr followed by C12-iE-DAP/LPS stimulation and measured after 20 hrs by ELISA; format: cell-based; settings: time 21.0 hrs
Method in brief: (§4)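 Synergy setting in THP-1 cells: 1 h pre-treatment with 20 µM compound, then 10 µM MDP or C12-iE-DAP plus 1 ng/mL E. coli O127:B8 LPS for 20 h. Supernatant TNF-α by sandwich ELISA, detection limit 4 pg/mL. DMSO vehicle ≤0.2%. Duplicates from three independent experiments, mean ± SD, Dunnett test against agonist+LPS-treated cells.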

HEK293 [6] = test: Cytotoxicity against human HEK293 cells expressing human NOD2 assessed as reduction in metabolic activity at 20 uM incubated for 18 hrs by MTS assay; format: ADME, cell-based; settings: hek293, 18 h; method in brief: as §1
THP-1 [7] = test: Antagonist activity at NOD in human THP-1 cells assessed as increase in IL-8 secretion at 20 uM; format: cell-based
Method in brief: (§5)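 THP-1 cells at 10^6 cells/mL in RPMI 1640 with 10% heat-inactivated FCS, passages 3–12, exposed to 20 µM compound alone (no NOD agonist). IL-8 and TNF-α in cell-free supernatants measured by sandwich ELISA, reported in pg/mL. Detection limits were 15.6 pg/mL for IL-8 and 4 pg/mL for TNF-α. DMSO vehicle control, not above 0.2% final.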

THP-1 [8] = test: Cytotoxicity against human THP-1 cells assessed as […] dehydrogenase leakage at 20 uM incubated for 18 hrs; format: cell-based; settings: thp-1, 18 h
Method in brief: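 THP-1 cells treated 18 h with compound at up to 20 µM. Lactate dehydrogenase released into cell-free supernatant measured with a colorimetric kit, results given as OD.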

[9] = biological target: T1, Nucleotide-binding oligomerization domain-containing protein 1 (Homo sapiens); test: Antagonist activity at NOD1 in human THP-1 cells assessed as reduction in C12-iE-DAP-induced IL-8 secretion at 20 uM preincubated for 1 hr followed by C12-iE-DAP stimulation and measured after 20 hrs by ELISA; format: cell-based; settings: filed as antagonist, time 21.0 hrs; method in brief: as §3
THP-1 [10] = test: Antagonist activity at NOD in human THP-1 cells assessed as increase in TNF-alpha secretion at 20 uM; format: cell-based; method in brief: as §5
[11] = biological target: T3, Nucleotide-binding oligomerization domain-containing protein 2; test: Antagonist activity at human NOD2 expressed in HEK293 cells assessed as reduction in MDP-induced NF-kappaB activation at 10 uM preincubated for 1 hr followed by MDP stimulation and measured after 18 hrs by SEAP reporter gene based spectrophotometric analysis; format: cell-based; settings: filed as antagonist, time 19.0 hrs; method in brief: as §2
THP-1 [12] = test: Antagonist activity at NOD2/TLR4 in human THP-1 cells assessed as reduction in MDP/LPS-induced TNF-alpha secretion at 20 uM preincubated for 1 hr followed by MDP/LPS stimulation and measured after 20 hrs by ELISA; format: cell-based; settings: filed as antagonist, time 21.0 hrs; method in brief: as §4
[13] = biological target: T3, Nucleotide-binding oligomerization domain-containing protein 2; test: Antagonist activity at human NOD2 expressed in HEK293 cells assessed as reduction in MDP-induced NF-kappaB activation preincubated for 1 hr followed by MDP stimulation and measured after 18 hrs by SEAP reporter gene based spectrophotometric analysis; format: cell-based; settings: read-out: IC50
Method in brief: (§6)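 Dose–response in HEK-Blue NOD2 and NOD1 cells (5 × 10^5 cells/mL): 1 h pre-treatment with 0.3125–20 µM antagonist, then 2 µM MDP or 100 nM C12-iE-DAP respectively, 18 h incubation. SEAP absorbance read at 620 nm. IC50 fitted by non-linear regression. Duplicates, three biological replicates, DMSO ≤0.1%.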

Homo sapiens = organism: Homo sapiens; test: Selectivity index, ratio of IC50 for antagonist activity at human NOD1 expressed in HEK293 cells assessed as reduction in […] induced NF-kappaB activation preincubated for 1 hr followed by C12-iE-DAP stimulation and measured after 18 hrs by SEAP reporter gene based spectrophotometric analysis to IC50 for antagonist activity at human NOD2 cells expressed in HEK293 cells assessed as reduction in MDP induced NF-kappaB activation preincubated for 1 hr followed by […] stimulation and measured after 18 hrs by SEAP reporter gene based spectrophotometric analysis; format: cell-based; method in brief: as §6
[14] = biological target: T3, Nucleotide-binding oligomerization domain-containing protein 2; test: Antagonist activity at NOD2 in human PBMC assessed as reduction in MDP-induced IL-6 secretion at 20 uM preincubated for 1 hr followed by MDP stimulation and measured after 18 hrs by flow cytometric analysis; format: tissue-based; settings: filed as antagonist, time 19.0 hrs
Method in brief: (§7)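 Human PBMCs from healthy donors, Ficoll density-gradient isolated, 1 × 10^6 cells in RPMI 1640 with 10% heat-inactivated FBS. Pre-treated 1 h with 20 µM compound, then 2 µM MDP. Supernatants taken at 18 h and stored at −80 °C. Cytokines quantified by flow cytometric bead array (Th1/Th2 panel) against recombinant standards, in pg/mL. Mean ± SD from two representative experiments.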

[15] = biological target: T3, Nucleotide-binding oligomerization domain-containing protein 2; test: Antagonist activity at NOD2 in human PBMC assessed as reduction in MDP-induced IL-10 secretion at 20 uM preincubated for 1 hr followed by MDP stimulation and measured after 18 hrs by flow cytometric analysis; format: tissue-based; settings: filed as antagonist, time 19.0 hrs; method in brief: as §7
[16] = biological target: T3, Nucleotide-binding oligomerization domain-containing protein 2; test: Antagonist activity at NOD2 in human PBMC assessed as reduction in MDP-induced TNF-alpha secretion at 20 uM preincubated for 1 hr followed by MDP stimulation and measured after 18 hrs by flow cytometric analysis; format: tissue-based; settings: filed as antagonist, time 19.0 hrs; method in brief: as §7

SMILES	Activity (HEK293 [1])	Activity [2]	pIC50 [3]	Activity [4]	Activity (THP-1 [5])	Activity (HEK293 [6])	Activity (THP-1 [7])	Activity (THP-1 [8])	Activity [9]	Activity (THP-1 [10])	Activity [11]	Activity (THP-1 [12])	pIC50 [13]	Ratio IC50 (Homo sapiens)	Activity [14]	Activity [15]	Activity [16]	Activity (THP-1 [5]; filed as antagonist)
CN(C)c1cccc2c(S(=O)(=O)NCCc3nc4ccccc4n3CC(=O)Nc3ccc4c(c3)CCC4)cccc12	Non-Toxic	Active	5.57	Active	inactive	Non-Toxic	inactive	Non-Toxic	Active	inactive	Active	Active	5.21	–	–	–	–	–
O=C(Cn1c(CCNC(=O)c2ccccc2)nc2ccccc21)Nc1ccc2c(c1)CCC2	Non-Toxic	Active	4.56	Active	–	Non-Toxic	–	–	–	–	Active	–	5.21	4.5	–	–	–	–
O=C(Cn1c(CCNS(=O)(=O)c2ccccc2)nc2ccccc21)Nc1ccc2c(c1)CCC2	Non-Toxic	Active	4.55	Active	inactive	Non-Toxic	inactive	Non-Toxic	Active	inactive	Active	Active	5.28	–	Active	Active	Active	–
Cc1ccc(S(=O)(=O)n2c(N)nc3ccccc32)cc1	Non-Toxic	Active	–	–	–	Non-Toxic	–	–	Active	–	–	–	–	–	–	–	–	Active
O=C(Cn1c(CCCNC(=O)c2ccccc2)nc2ccccc21)Nc1ccc2c(c1)CCC2	Non-Toxic	Active	4.75	Active	inactive	Non-Toxic	inactive	Non-Toxic	Active	inactive	Active	Active	5.24	–	–	–	–	–
